Shn3 3UTR inh: inhibitors of Schnurri-3 3'UTR reporter in osteoblasts | inhibition, % at 12.5 µM | AID 588674 | Clone20 osteoblast Shn3 3'UTR firefly luciferase, 24 h | 0.52% of 360,000 active;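 active = mean inhibition of at least 75% with every replicate also reaching 75%; inconclusive = mean inhibition at least 75% but some replicate below; inactive = mean inhibition below 75%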;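 also: 0% = median of neutral control wells and 100% = pilot-screen positive control compound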
PAX8 inh HTS: inhibitors of PAX8 transcriptional activity in RMG-I cells; RMG-I TPO-luciferase reporter, SteadyGlo, 24 h; inhibition, % at 12.6 µM; 1.2% of 360,000 active; AID 652154;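 active = mean replicate inhibition at least 60% with every replicate also reaching 60%; inconclusive = only one of the two criteria is met; inactive = mean below 60% and not all replicates reaching 60%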;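 also: luciferase light reporting Pax8 driven TPO promoter activity; plate controls were median of neutral control wells for no effect and mitoxantrone controls for full effect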
aSyn 5UTR inh: 5' untranslated region of α-synuclein, MLPCN primary screen. AID 1813. alpha-synuclein 5'UTR reporter, inhibitor activity. inhibition, % (tested at 7.5 µM). 0.82% of 300,000 active; in the data active = inhibition above about 60%; inconclusive = no clear call, values can overlap the other calls;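 also: H4 neuroglioblastoma cells stably carrying SNCA 5'UTR luciferase fusion; 0% = DMSO wells and 100% = positive control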
FN deposition inh: fibronectin deposition inhibition | 0.086% of 350,000 active | AID 743247 | AH1F fibroblasts, Alexa488-fibronectin deposition fluorescence, overnight | inhibition, % at 12.6 µM;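 active = mean inhibition across replicates of 30% or more, regardless of how many single replicates reach that level; inconclusive = mean under 30% yet at least half of replicates reach 30%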;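 also: positive control wells lacked labelled fibronectin entirely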
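Measured by – fluorescence 485/525 nm · System – AH1F fibroblast monolayer, labelled fibronectin deposition · Amount – 10000 cells per well · Buffer or medium – serum-reduced DMEM (2% serum) · Doses – single dose, pinned · Also added – fluorescent fibronectin at 24 nM final · Schedule – 1 h cell attachment, overnight exposure to compound and label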
LMP1 NFkB inh: reduces LMP1-driven NF-kappaB luciferase signal | 0.69% of 350,000 active | LMP1-induced NF-kappaB luciferase reporter cells, luminescence | AID 504558 | inhibition, % at 12.5 µM; in the data active = inhibition above about 41%; inconclusive = no clear call, values can overlap the other calls;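 also: 0% = neutral control wells and 100% = reference inhibitor control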
EWS-Fli block: inhibitors of EWS/Fli oncoprotein transcriptional activity; AID 651661; inhibition, % at 12.6 µM; A673 NR0B1-luciferase reporter, viability-normalised; 0.67% of 350,000 active;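 active = mean inhibition of at least 50% after viability correction, with every replicate also passing that limit; inconclusive = mean reaches 50% but only one of two replicates passes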;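 also: firefly luciferase signal divided by Alamar Blue viability fluorescence both relative to DMSO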
Active calls of the source: *. Compounds with a hit are over-represented: about 2.1% of the library has one in this group of screens.

Results for CCOc1ccc2c(CC)cc(=O)oc2c1OCC ?
Shn3 3UTR inh: 0; PAX8 inh HTS: 102*; aSyn 5UTR inh: 34; FN deposition inh: 4; LMP1 NFkB inh: 12; EWS-Fli block: -5

Results for COc1ccc(C#Cc2cnc3c(c2)C(=O)N([C@H](C)CO)C[C@@H](C)[C@H](CN(C)C(C)=O)O3)cc1 ?
FN deposition inh: -5; EWS-Fli block: -8

Results for Cc1sc(NC(=S)NC(=O)CCc2ccccc2)c(C(N)=O)c1C ?
Shn3 3UTR inh: -1; PAX8 inh HTS: 83*; FN deposition inh: 0; LMP1 NFkB inh: -2; EWS-Fli block: 49

What do the screens show for `Cc1cc(C(=O)N/N=C/c2ccc(C)s2)n[nH]1`?
Shn3 3UTR inh: -32; PAX8 inh HTS: -121; aSyn 5UTR inh: -97; FN deposition inh: 0; LMP1 NFkB inh: -15; EWS-Fli block: -64

Results for COc1ccccc1Nc1nc(NCc2ccco2)c2ccccc2n1 ?
Shn3 3UTR inh: 16; PAX8 inh HTS: -14; aSyn 5UTR inh: -35; FN deposition inh: -2; EWS-Fli block: 1

Results for COc1ccc2c3c([nH]c2c1)[C@H](CO)N(C(=O)C1CCCC1)CC31CCN(Cc2cccc(F)c2)CC1 ?
EWS-Fli block: 36

Results for COc1cc(C(=O)Nc2nc3ccccc3[nH]2)cc(OC)c1OC ?
Shn3 3UTR inh: -28; aSyn 5UTR inh: -76; LMP1 NFkB inh: -11

How did O=C(c1ccc(CS(=O)c2ccccc2Cl)o1)N1CCN(c2ccccc2)CC1 (stereo unspecified) do in these assays?
Shn3 3UTR inh: 10; PAX8 inh HTS: 12; aSyn 5UTR inh: 110*; FN deposition inh: -1; LMP1 NFkB inh: 3; EWS-Fli block: 56*

What do the screens show for `COc1ccc(C(=O)Nc2nc3ccccc3s2)cc1`?
Shn3 3UTR inh: 6; PAX8 inh HTS: -17; aSyn 5UTR inh: 67*; FN deposition inh: -5; LMP1 NFkB inh: 13; EWS-Fli block: 61*

How did CNC[C@H]1Oc2ccc(N)cc2C(=O)N([C@H](C)CO)C[C@@H]1C do in these assays?
PAX8 inh HTS: -9; EWS-Fli block: -9

Results for O=C(c1ccc(CSc2nc3ccncc3[nH]2)cc1)N1CCCCCC1 ?
Shn3 3UTR inh: 12; PAX8 inh HTS: 22; aSyn 5UTR inh: 1; FN deposition inh: -6; LMP1 NFkB inh: 23; EWS-Fli block: 15

How did CNC[C@H]1Oc2ncc(C3=CCCC3)cc2C(=O)N([C@@H](C)CO)C[C@H]1C do in these assays?
EWS-Fli block: -3

Results for COc1ccccc1S(=O)(=O)N[C@@H]1CC[C@H](CCNC(=O)C2CCCCC2)O[C@H]1CO ?
PAX8 inh HTS: 2; FN deposition inh: 1; EWS-Fli block: 2

How did COc1ccc(-c2cc(-c3ccccc3)c(C#N)c(S(C)(=O)=O)n2)cc1 do in these assays?
Shn3 3UTR inh: -39; PAX8 inh HTS: 93*; aSyn 5UTR inh: 1; FN deposition inh: 9; LMP1 NFkB inh: 0

What do the screens show for `O=C(c1cc([N+](=O)[O-])ccc1N1CCOCC1)N1CCN(c2ccccc2)CC1`?
Shn3 3UTR inh: 3; PAX8 inh HTS: 91*; aSyn 5UTR inh: 91*; FN deposition inh: 0; LMP1 NFkB inh: 13

Results for CC(NC(=O)CSc1ccc(S(=O)(=O)N2CCOCC2)cn1)c1ccc(Cl)cc1Cl (stereo unspecified) ?
Shn3 3UTR inh: -8; PAX8 inh HTS: 11; FN deposition inh: 30*; LMP1 NFkB inh: -49; EWS-Fli block: 1

Results for Oc1c(I)cc(Cl)c2cccnc12 ?
Shn3 3UTR inh: -7; PAX8 inh HTS: 79*; aSyn 5UTR inh: -19; FN deposition inh: 9; LMP1 NFkB inh: 3; EWS-Fli block: 16

How did CN1CCN(c2ccc(NC(=O)N3CCc4ccccc43)cc2)CC1 do in these assays?
Shn3 3UTR inh: 46; PAX8 inh HTS: 49; aSyn 5UTR inh: 70*; FN deposition inh: 3; LMP1 NFkB inh: 60*; EWS-Fli block: 62*

Assay outcomes: PubChem, Broad Institute
